Active and inactive are the calls of the source. The rule behind the calls is not given here.
Columns and labels:
CWR22R [1] = test: Antitumor activity against human CWR22Rv1 cells xenografted in SCID mouse assessed as reduction in fAR protein expression at 20 mg/kg, ip dosed once daily for 5 days per week for 28 days by SDS-PAGE and Western blotting method; type: functional, organism-based; set-up: dose 20 mg/kg
Summary of the method: (§1)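 CWR22Rv1 cells (1 × 10⁶) implanted subcutaneously in male SCID mice, castrated; at ~100 mm³ tumors, randomized (n = 6/group) to vehicle (40% β-cyclodextrin in ddH₂O) or drug ip in same vehicle once daily, 5 days/week for 28 days. Tumor lysates made in RIPA buffer, 50 μg protein from pooled samples (n = 6) on 10% SDS–PAGE, immunoblotted; GAPDH as loading control.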

CWR22R [2] = test: Antitumor activity against human CWR22Rv1 cells xenografted in SCID mouse assessed as reduction in Bcl2 protein expression at 20 mg/kg, ip dosed once daily for 5 days per week for 28 days by SDS-PAGE and Western blotting method; type: functional, organism-based; set-up: dose 20 mg/kg; summary of the method: as §1
CWR22R [3] = test: Antitumor activity against human CWR22Rv1 cells xenografted in SCID mouse assessed as reduction in cyclin D1 protein expression at 20 mg/kg, ip dosed once daily for 5 days per week for 28 days by SDS-PAGE and Western blotting method; type: functional, organism-based; set-up: dose 20 mg/kg; summary of the method: as §1
Mus musculus = test: Toxicity in human CWR22Rv1 cells xenografted SCID mouse assessed as effect on body weight at 20 mg/kg, ip dosed once daily for 5 days per week for 28 days; type: organism-based; set-up: dose 20 mg/kg, route intraperitoneal; settings: in vivo
Summary of the method: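 Castrated male SCID mice carried subcutaneous CWR22Rv1 tumors (1 × 10⁶ cells implanted) and were randomized at ~100 mm³, n = 6/group. Dosing was ip 20 mg/kg once daily, 5 days/week for 28 days, in 40% β-cyclodextrin in ddH₂O, against vehicle. Body weight was monitored throughout as a surrogate toxicity marker.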

CWR22R [4] = test: Antitumor activity against human CWR22Rv1 cells xenografted in SCID mouse assessed as reduction in Mnk1/2 protein expression at 20 mg/kg, ip dosed once daily for 5 days per week for 28 days by SDS-PAGE and Western blotting method; type: functional, organism-based; set-up: dose 20 mg/kg; summary of the method: as §1
LNCaP [5] = test: Reduction in cell viability in human LNCAP cells at 5 uM after 72 hrs by MTT assay; type: functional, cell-based
Summary of the method: (§2)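 LNCaP cells transfected with 100 nM AR and/or Mnk1 siRNA (or scrambled control) by lipofection for 18 h, washed twice with PBS, returned to growth medium; drug added 24 h later, viability read by MTT after 72 h. Untransfected cells treated alike. Knockdown confirmed by immunoblot; three independent experiments, normalized to control cells.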

LNCaP [6] = test: Reduction in cell viability in human LNCAP cells in presence of AR siRNA at 2.5 uM and 5 uM after 72 hrs by MTT assay; type: functional, cell-based; summary of the method: as §2
LNCaP [7] = test: Reduction in cell viability in human LNCAP cells in presence of Mnk1 siRNA at 2.5 uM and 5 uM after 72 hrs by MTT assay; type: functional, cell-based
Summary of the method: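 LNCaP cells in RPMI 1640 with 10% FBS were transfected with 100 nM Mnk1 siRNA (Lipofectamine 2000) for 18 h, with scrambled siRNA as control. After two PBS washes they were returned to growth medium, dosed 24 h later, and harvested after 72 h. Viability was read by MTT and normalized to control cells, as mean ± SEM of three independent experiments.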

[8] = Antitumor activity against human CWR22Rv1 cells xenografted in SCID mouse assessed as tumor growth at 20 mg/kg, ip dosed once daily for 5 days per week for 28 days; type: functional, CWR22R; settings: route intraperitoneal
Summary of the method: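 Castrated male SCID mice carrying subcutaneous CWR22Rv1 tumors (1 × 10⁶ cells implanted; ~100 mm³ at randomization, n = 6/group) given ip drug in 40% β-cyclodextrin/ddH₂O once daily, 5 days/week for 28 days; vehicle controls. Tumor volume followed; %T/C = median treated volume/median control volume at day 28 × 100. Body weight tracked as toxicity marker.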

CWR22R [9] = test: Antitumor activity against human CWR22Rv1 cells xenografted in SCID mouse assessed as increase in Bad protein expression at 20 mg/kg, ip dosed once daily for 5 days per week for 28 days by SDS-PAGE and Western blotting method; type: functional, organism-based; set-up: dose 20 mg/kg; summary of the method: as §1
CWR22R [10] = test: Antitumor activity against human CWR22Rv1 cells xenografted in SCID mouse assessed as reduction in peIF4E protein expression at 20 mg/kg, ip dosed once daily for 5 days per week for 28 days by SDS-PAGE and Western blotting method; type: functional, organism-based; set-up: dose 20 mg/kg; summary of the method: as §1
CWR22R [11] = test: Antitumor activity against human CWR22Rv1 cells xenografted in SCID mouse assessed as reduction in AR-V7 protein expression at 20 mg/kg, ip dosed once daily for 5 days per week for 28 days by SDS-PAGE and Western blotting method; type: functional, organism-based; set-up: dose 20 mg/kg; summary of the method: as §1
[12] = Antitumor activity against human CWR22Rv1 cells xenografted in SCID mouse assessed as inhibition of tumor growth at 20 mg/kg, ip dosed once daily for 5 days per week for 28 days; type: functional, CWR22R; settings: 22Rv1, ip, route intraperitoneal, read-out: TGI

In the case of `CC1=C(/C=C/C(C)=C/C=C/C(C)=C\C(=O)Nc2cccc(F)c2)C(C)(C)CCC1n1ccnc1` (stereo not drawn), the Activity (CWR22R [1]) is reported as “Active”, the Activity (CWR22R [2]) is reported as “Active” and the Activity (CWR22R [3]) is reported as “Active”. The Activity (Mus musculus) was “Non-toxic”, the Activity (CWR22R [4]) was “Active” and the Activity (LNCaP [5]) was “Active”. For the same compound, the Activity (LNCaP [6]) was “Active”, the Activity (LNCaP [7]) was “Active” and the T/C [8] was 38.8%. For the same compound, the Activity (CWR22R [9]) was “Active”, the Activity (CWR22R [10]) was “Active” and the Activity (CWR22R [11]) was “Active”. It also gave an inhibition in vivo at 20 mg/kg [12] of 61.2%.

Source: ChEMBL document CHEMBL3414559, “Novel C-4 heteroaryl 13-cis-retinamide Mnk/AR degrading agents inhibit cell proliferation and migration and induce apoptosis in human breast and prostate cancer cells and suppress growth of MDA-MB-231 human breast and CWR22Rv1 human prostate tumor xenografts in mice” (J Med Chem, 2015)
